Measured values from ChEMBL document CHEMBL3124870, “Discovery and characterization of potent thiazoles versus methicillin- and vancomycin-resistant Staphylococcus aureus” (J Med Chem, 2014).
Converted amounts (≈) assume the structure as drawn.

Columns and labels:
Staphylococcus aureus [1] = assay: Antibacterial activity against methicillin-resistant Staphylococcus aureus NRS108 assessed as inhibition of visible growth by broth microdilution method; assay type: functional
Staphylococcus aureus [2] = assay: Antibacterial activity against methicillin-resistant Staphylococcus aureus USA700 assessed as inhibition of visible growth by broth microdilution method; assay type: functional
Staphylococcus aureus [3] = assay: Antibacterial activity against methicillin-resistant Staphylococcus aureus NRS107 assessed as inhibition of visible growth by broth microdilution method; assay type: functional
Staphylococcus aureus [4] = assay: Antibacterial activity against methicillin-resistant Staphylococcus aureus USA400 assessed as inhibition of visible growth by broth microdilution method; assay type: functional
HeLa = assay: Cytotoxicity against human HeLa cells assessed as cell viability at 11 ug/ml by MTS assay; assay type: cell-based
Staphylococcus aureus [5] = assay: Antibacterial activity against methicillin-resistant Staphylococcus aureus NRS119 assessed as inhibition of visible growth by broth microdilution method; assay type: functional
Staphylococcus aureus [6] = assay: Antibacterial activity against vancomycin-intermediate Staphylococcus aureus LIM 3 assessed as inhibition of visible growth by broth microdilution method; assay type: functional
Staphylococcus aureus [7] = assay: Antibacterial activity against vancomycin-intermediate Staphylococcus aureus HIP07256 assessed as inhibition of visible growth by broth microdilution method; assay type: functional
Staphylococcus aureus [8] = assay: Antibacterial activity against methicillin-resistant Staphylococcus aureus USA800 assessed as inhibition of visible growth by broth microdilution method; assay type: functional
Staphylococcus aureus [9] = assay: Antibacterial activity against methicillin-resistant Staphylococcus aureus NRS194 assessed as inhibition of visible growth by broth microdilution method; assay type: functional
Staphylococcus aureus [10] = assay: Antibacterial activity against vancomycin-intermediate Staphylococcus aureus ATCC 700699 assessed as inhibition of visible growth by broth microdilution method; assay type: functional
Staphylococcus aureus [11] = assay: Antibacterial activity against methicillin-resistant Staphylococcus aureus USA500 assessed as inhibition of visible growth by broth microdilution method; assay type: functional
Staphylococcus aureus [12] = assay: Antibacterial activity against methicillin-resistant Staphylococcus aureus USA200 assessed as inhibition of visible growth by broth microdilution method; assay type: functional
Staphylococcus aureus [13] = assay: Antibacterial activity against methicillin-resistant Staphylococcus aureus USA1100 assessed as inhibition of visible growth by broth microdilution method; assay type: functional
Staphylococcus aureus [14] = assay: Antibacterial activity against methicillin-resistant Staphylococcus aureus USA300 assessed as inhibition of visible growth by broth microdilution method; assay type: functional
Staphylococcus aureus [15] = assay: Antibacterial activity against methicillin-resistant Staphylococcus aureus USA100 assessed as inhibition of visible growth by broth microdilution method; assay type: functional
Staphylococcus aureus [16] = assay: Antibacterial activity against vancomycin-resistant Staphylococcus aureus assessed as inhibition of visible growth by broth microdilution method; assay type: functional
Staphylococcus aureus [17] = assay: Antibacterial activity against methicillin-resistant Staphylococcus aureus ATCC 43300 assessed as inhibition of visible growth by broth microdilution method; assay type: functional
Staphylococcus aureus [18] = assay: Antibacterial activity against methicillin-resistant Staphylococcus aureus USA1000 assessed as inhibition of visible growth by broth microdilution method; assay type: functional
Staphylococcus aureus [19] = assay: Bactericidal activity against methicillin-resistant Staphylococcus aureus USA300 assessed as time required to complete elimination of bacteria by 3-log10 by time-kill assay; assay type: functional
Method in brief: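 Viable counts (CFU) followed over a 12-hour window; endpoint is a 3-log10 fall in CFU.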

Row | Structure (SMILES) | MIC (Staphylococcus aureus [1]) [µg/mL] | MIC (Staphylococcus aureus [2]) [µg/mL] | MIC (Staphylococcus aureus [3]) [µg/mL] | MIC (Staphylococcus aureus [4]) [µg/mL] | Activity (HeLa) | MIC (Staphylococcus aureus [5]) [µg/mL] | MIC (Staphylococcus aureus [6]) [µg/mL] | MIC (Staphylococcus aureus [7]) [µg/mL] | MIC (Staphylococcus aureus [8]) [µg/mL] | MIC (Staphylococcus aureus [9]) [µg/mL] | MIC (Staphylococcus aureus [10]) [µg/mL] | MIC (Staphylococcus aureus [11]) [µg/mL] | MIC (Staphylococcus aureus [12]) [µg/mL] | MIC (Staphylococcus aureus [13]) [µg/mL] | MIC (Staphylococcus aureus [14]) [µg/mL] | MIC (Staphylococcus aureus [15]) [µg/mL] | MIC (Staphylococcus aureus [16]) [µg/mL] | MIC (Staphylococcus aureus [17]) [µg/mL] | MIC (Staphylococcus aureus [18]) [µg/mL] | Time (Staphylococcus aureus [19]) [h]
1 | CCCCCCCCCc1ccc(-c2nc(C)c(/C(C)=N/NC(=N)N)s2)cc1 | 4.4 (≈ 11 µM) | 1.8 (≈ 4.5 µM) | 1.1 (≈ 2.75 µM) | 4.4 (≈ 11 µM) | Non-toxic | 2.2 (≈ 5.51 µM) | 1.1 (≈ 2.75 µM) | 2.9 (≈ 7.26 µM) | 1.8 (≈ 4.5 µM) | 4.4 (≈ 11 µM) | 1.1 (≈ 2.75 µM) | 3.7 (≈ 9.26 µM) | – | – | – | – | – | – | – | –
2 | CCCCCCCc1ccc(-c2nc(C)c(/C(C)=N/NC(=N)N)s2)cc1 | 3 (≈ 8.07 µM) | 4 (≈ 10.8 µM) | 1 (≈ 2.69 µM) | 1.5 (≈ 4.04 µM) | Non-toxic | 1.5 (≈ 4.04 µM) | 0.7 (≈ 1.88 µM) | 1.5 (≈ 4.04 µM) | 1.5 (≈ 4.04 µM) | 3 (≈ 8.07 µM) | 0.7 (≈ 1.88 µM) | 3 (≈ 8.07 µM) | 1.2 (≈ 3.23 µM) | 1.5 (≈ 4.04 µM) | 2.5 (≈ 6.73 µM) | 3 (≈ 8.07 µM) | 1.5 (≈ 4.04 µM) | 3 (≈ 8.07 µM) | 2.5 (≈ 6.73 µM) | –
3 | C/C(=N\NC(=N)N)c1sc(-c2ccc(C3CCCCC3)cc2)nc1C | 1.5 (≈ 4.22 µM) | 1.5 (≈ 4.22 µM) | 0.6 (≈ 1.69 µM) | 0.7 (≈ 1.97 µM) | Non-toxic | 0.7 (≈ 1.97 µM) | 0.5 (≈ 1.41 µM) | 0.7 (≈ 1.97 µM) | 0.7 (≈ 1.97 µM) | 0.7 (≈ 1.97 µM) | 0.7 (≈ 1.97 µM) | 0.9 (≈ 2.53 µM) | 1.2 (≈ 3.38 µM) | 0.7 (≈ 1.97 µM) | 0.7 (≈ 1.97 µM) | 0.7 (≈ 1.97 µM) | 1.5 (≈ 4.22 µM) | 1.5 (≈ 4.22 µM) | 0.9 (≈ 2.53 µM) | 6
4 | C/C(=N\NC(=N)N)c1sc(-c2ccc(C3=CCCCC3)cc2)nc1C | 1.7 (≈ 4.81 µM) | 1.2 (≈ 3.39 µM) | 0.6 (≈ 1.7 µM) | – | Non-toxic | 0.6 (≈ 1.7 µM) | 0.8 (≈ 2.26 µM) | 0.8 (≈ 2.26 µM) | 0.8 (≈ 2.26 µM) | 0.8 (≈ 2.26 µM) | 0.5 (≈ 1.41 µM) | 1 (≈ 2.83 µM) | 1 (≈ 2.83 µM) | – | 1.2 (≈ 3.39 µM) | 1 (≈ 2.83 µM) | 1.2 (≈ 3.39 µM) | 1.2 (≈ 3.39 µM) | 0.8 (≈ 2.26 µM) | –
5 | C/C(=N\NC(=N)N)c1sc(-c2ccc3ccccc3c2)nc1C | 1.9 (≈ 5.87 µM) | 2.6 (≈ 8.04 µM) | 1.9 (≈ 5.87 µM) | – | Non-toxic | 3.8 (≈ 11.7 µM) | – | 2.6 (≈ 8.04 µM) | – | 1.9 (≈ 5.87 µM) | 3.2 (≈ 9.89 µM) | 2.6 (≈ 8.04 µM) | 2.6 (≈ 8.04 µM) | – | – | – | – | 3.8 (≈ 11.7 µM) | – | –
6 | CN[C@H](CC(C)C)C(=O)N[C@H]1C(=O)N[C@@H](CC(N)=O)C(=O)N[C@H]2C(=O)N[C@H]3C(=O)N[C@H](C(=O)N[C@H](C(=O)O)c4cc(O)cc(O)c4-c4cc3ccc4O)[C@H](O)c3ccc(c(Cl)c3)Oc3cc2cc(c3O[C@@H]2O[C@H](CO)[C@@H](O)[C@H](O)[C@H]2O[C@H]2C[C@](C)(N)[C@H](O)[C@H](C)O2)Oc2ccc(cc2Cl)[C@H]1O [VANCOMYCIN] | – | – | – | – | – | – | – | – | – | – | – | – | 0.4 (≈ 0.276 µM) | – | – | – | – | – | – | 12
